Experimental data collected from several papers.
Target: Serine/threonine-protein kinase Nek7 (NEK7, Homo sapiens, UniProt Q8TDX7)

COc1cc(Cl)c(C(=O)N[C@@H](CN[C@H]2CC[C@@H](N)CC2)Cc2ccc(C#N)cc2)cc1-c1ccc(CN[C@H](C)c2ccc(C)cc2)o1  remaining activity (enzyme activity, inhibitor; 1 µM): 99%
CC(C)(O)c1cncc(-c2nc3ccc(F)cc3n2C2CC2)c1  remaining binding (cell-free assay, competition with immobilised ligand; 1 µM): 100%
CNC(=O)c1cc(Oc2ccc(NC(=O)Nc3ccc(Cl)c(C(F)(F)F)c3)cc2)ccn1  inhibition (enzyme activity, inhibitor; 10 µM): -7%
Cn1c2c(c3ccc(Cl)c(Cl)c31)C(C#N)C1(CCN(C(=O)OC(C)(C)C)CC1)NC2=O (racemic)  ΔTm (thermal stability, DSF; 10 µM): 0 °C
CN([C@@H]1CCc2c(CC(=O)O)c3cc(S(C)(=O)=O)ccc3n2C1)S(=O)(=O)c1ccc(F)cc1  remaining binding (cell-free assay, competition with immobilised ligand; 1 µM): 98%
COc1cccc2c(NCc3ccccc3)nc(-n3c(N)nc4ccccc43)nc12  inhibition (target engagement in cells, inhibitor, chemoproteomics; 20 mM): -1%
CC(C)(C)c1nc(-c2cccc(NS(=O)(=O)c3c(F)cccc3F)c2F)c(-c2ccnc(N)n2)s1  remaining activity (enzyme activity, inhibitor, radiometric; 1 µM): 42%
CN1CCC2(CC1)NC(=O)c1c(c3ccc(Cl)c(Cl)c3n1C)C2C#N (racemic)  ΔTm (thermal stability, DSF; 10 µM): -0.4 °C
Cc1cc(NC(=O)c2cccc3cc(-c4cccc5[nH]nc(N)c45)ccc23)ccc1F  activity vs control (enzyme activity, inhibitor; 0.1 µM): 96%
O=C(O)[C@H]1[C@H](Cn2nnc3ccccc3c2=O)CC[C@@H]1C(=O)c1ccc(OCCC2CCOCC2)cc1  remaining binding (cell-free assay, competition with immobilised ligand; 1 µM): 100%
CCC1(CC)NC(=O)c2c(c3ccc(Cl)c(Cl)c3n2C)C1C#N (centres unmarked)  ΔTm (thermal stability, DSF; 10 µM): -0.4 °C
N#CCCc1ccc2c(c1)-c1[nH]c3ccc([N+](=O)[O-])cc3c1CC(=O)N2  remaining signal (cell-free assay; 0.5 µM): 87.4%
CCCOc1ccc(OC)c(F)c1C(=O)c1ccc(C(=O)N[C@@H]2CNC[C@H]2NC(=O)c2ccc3[nH]ncc3c2)cc1  remaining activity (enzyme activity, inhibitor; 10 µM): 96%
Cc1sc(C(=O)NC2COC2)cc1-n1cc(NC(=O)Nc2c(F)cccc2Cl)cn1  remaining activity (enzyme activity, inhibitor; 10 µM): 100%
CCN1CCN(Cc2ccc(NC(=O)c3ccc(C)c(Oc4ccnc5[nH]ccc45)c3)cc2C(F)(F)F)CC1  inhibition (target engagement in cells, inhibitor, chemoproteomics; A-375; 0.5 µM): -0.545%
Cn1c2c(Cl)c(Cl)ccc2c2cn[nH]c(=O)c21  ΔTm (thermal stability, DSF; 10 µM): 0 °C
Cc1noc([C@H]2C[C@@H](c3ccc(C(F)(F)F)cc3)CN(C(=O)N3CCS(=O)(=O)C3)C2)n1  remaining binding (cell-free assay, competition with immobilised ligand; 1 µM): 100%
CN1CC(Oc2cnc(C#N)cc2-c2ccn3nc(NC(=O)C4CC4)cc3c2)C1  inhibition (enzyme activity, inhibitor; 1 µM): 0%
Cc1c[nH]c2nccc(Oc3c(F)cc(Nc4cc(Cl)nc(N)n4)cc3F)c12  remaining binding (cell-free assay, competition with immobilised ligand; 0.1 µM): 100%
Cc1ccc(Nc2nccc(N(C)c3ccc4c(C)n(C)nc4c3)n2)cc1S(N)(=O)=O  inhibition (enzyme activity, inhibitor; 10 µM): -6%
